# According to ChEMBL document CHEMBL1143122, “Novel analogs of D-e-MAPP and B13. Part 1: synthesis and evaluation as potential anticancer agents” (Bioorg Med Chem, 2008):
# What was measured:
# M14 = assay: Antiproliferative activity against human M14 cells after 48 hrs; format: functional; conditions: M14, 48 h
# Outline: (§1)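 NCI 60-cell screen. Cells were grown in RPMI 1640 with 5% FBS and 2 mM L-glutamine, then plated at 5,000–40,000 cells/well according to doubling time and preincubated for 24 h at 37 °C in 5% CO2. Compounds were dissolved in DMSO at 400× the top final concentration and tested at five 10-fold dilutions from 10−4 to 10−8 M for 48 h. Growth was read spectrophotometrically; GI50 is 50% net protein reduction.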
# NCI-H226 = assay: Antiproliferative activity against human NCI-H226 cells after 48 hrs; format: functional; conditions: NCI-H226, 48 h; outline: as §1
# LOX IMVI = assay: Antiproliferative activity against human LOXIMVI cells after 48 hrs; format: functional; outline: as §1
# PC-3 = assay: Antiproliferative activity against human PC3 cells after 48 hrs; format: functional; conditions: PC-3, 48 h; outline: as §1
# RXF 393 = assay: Antiproliferative activity against human RXF393 cells after 48 hrs; format: functional; conditions: RXF 393, 48 h; outline: as §1
# MDA-MB-435 = assay: Antiproliferative activity against human MDA-MB-435 cells after 48 hrs; format: functional; conditions: Homo sapiens, MDA-MB-435, 48 h; outline: as §1
# HCT-116 = assay: Antiproliferative activity against human HCT116 cells after 48 hrs; format: functional; conditions: HCT-116, 48 h; outline: as §1
# RPMI-8226 = assay: Antiproliferative activity against human RPMI8226 cells after 48 hrs; format: functional; conditions: RPMI-8226, 48 h; outline: as §1
# OVCAR-3 = assay: Antiproliferative activity against human OVCAR-3 cells after 48 hrs; format: functional; conditions: OVCAR-3, 48 h; outline: as §1
# SW-620 = assay: Antiproliferative activity against human SW620 cells after 48 hrs; format: functional; conditions: SW-620, 48 h
# Outline: (§2)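 NCI 60-cell-line screen. Lines grown in RPMI 1640 with 5% fetal bovine serum and 2 mM L-glutamine, plated at 5,000–40,000 cells/well according to doubling time, left 24 h at 37 °C in 5% CO2. Drug stocks in DMSO at 400-fold the top final concentration. Five 10-fold dilutions, 10−4 to 10−8 M, incubated 48 h. Growth read spectrophotometrically as net protein; GI50 taken as 50% reduction.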
# A498 = assay: Antiproliferative activity against human A498 cells after 48 hrs; format: functional; conditions: A498, 48 h; outline: as §1
# SNB-19 = assay: Antiproliferative activity against human SNB19 cells after 48 hrs; format: functional; conditions: SNB-19, 48 h; outline: as §1
# SK-OV-3 = assay: Antiproliferative activity against human SKOV3 cells after 48 hrs; format: functional; conditions: SK-OV-3, 48 h; outline: as §1
# MCF7 = assay: Antiproliferative activity against human MCF7 cells after 48 hrs; format: functional, cell-based; conditions: MCF7, 48 h
# UACC-257 = assay: Antiproliferative activity against human UACC257 cells after 48 hrs; format: functional; conditions: UACC-257, 48 h; outline: as §2
# HT-29 = assay: Antiproliferative activity against human HT29 cells after 48 hrs; format: functional; conditions: HT-29, 48 h; outline: as §1
# CAKI-1 = assay: Antiproliferative activity against human CAKI1 cells after 48 hrs; format: functional; conditions: CAKI-1, 48 h; outline: as §1
# SN12C = assay: Antiproliferative activity against human SN12C cells after 48 hrs; format: functional; outline: as §1
# HOP-62 = assay: Antiproliferative activity against human HOP62 cells after 48 hrs; format: functional; conditions: HOP-62, 48 h; outline: as §1
# A549 = assay: Antiproliferative activity against human A549 cells after 48 hrs; format: functional; conditions: A549, 48 h; outline: as §1
# NCI-H522 = assay: Antiproliferative activity against human NCI-H522 cells after 48 hrs; format: functional; conditions: NCI-H522, 48 h; outline: as §1
# NCI-H322M = assay: Antiproliferative activity against human NCI-H322M cells after 48 hrs; format: functional; outline: as §1
# TK-10 = assay: Antiproliferative activity against human TK10 cells after 48 hrs; format: functional; conditions: TK-10, 48 h; outline: as §2
# KM12 = assay: Antiproliferative activity against human KM12 cells after 48 hrs; format: functional; conditions: Homo sapiens, KM12, 48 h; outline: as §1
# UACC-62 = assay: Antiproliferative activity against human UACC62 cells after 48 hrs; format: functional; conditions: UACC-62, 48 h; outline: as §2
# SF-295 = assay: Antiproliferative activity against human SF295 cells after 48 hrs; format: functional; conditions: SF-295, 48 h; outline: as §1
# CCRF-CEM = assay: Antiproliferative activity against human CCRF-CEM cells after 48 hrs; format: functional; outline: as §1
# HCT-15 = assay: Antiproliferative activity against human HCT15 cells after 48 hrs; format: functional; conditions: Homo sapiens, HCT-15, 48 h; outline: as §1
# HCC 2998 = assay: Antiproliferative activity against human HCC2998 cells after 48 hrs; format: functional; conditions: HCC 2998, 48 h; outline: as §1
# SK-MEL-2 = assay: Antiproliferative activity against human SKMEL2 cells after 48 hrs; format: functional; conditions: SK-MEL-2, 48 h; outline: as §1
# DU-145 = assay: Antiproliferative activity against human DU145 cells after 48 hrs; format: functional; conditions: DU-145, 48 h; outline: as §1
# T47D = assay: Antiproliferative activity against human T47D cells after 48 hrs; format: functional; outline: as §2
# [1] = read-out: Log LC50 (the source's name) (converted)
compound,measurement,setting,value
CCCCCCCCCCCCCCN[C@@H](CO)Cc1ccccc1,GI50,M14,2.24 µM
same,LC50,M14,6.76 µM
same,TGI,M14; read-out: Log TGI (converted),3.89 µM
same,GI50,NCI-H226,1.91 µM
same,TGI,NCI-H226; read-out: Log TGI (converted),3.8 µM
same,GI50,LOX IMVI,1.58 µM
same,LC50,LOX IMVI,5.75 µM
same,TGI,LOX IMVI; read-out: Log TGI (converted),3.02 µM
same,GI50,PC-3,1.62 µM
same,LC50,PC-3,5.62 µM
same,TGI,PC-3; read-out: Log TGI (converted),2.82 µM
same,GI50,RXF 393,1.7 µM
same,CC50,RXF 393; [1],6.92 µM
same,TGI,RXF 393; read-out: Log TGI (converted),3.47 µM
same,GI50,MDA-MB-435,1.74 µM
same,LC50,MDA-MB-435,5.62 µM
same,TGI,MDA-MB-435; read-out: Log TGI (converted),3.16 µM
same,GI50,HCT-116,2.04 µM
same,LC50,HCT-116,6.76 µM
same,TGI,HCT-116; read-out: Log TGI (converted),3.72 µM
same,GI50,RPMI-8226,1.55 µM
same,CC50,RPMI-8226; [1],7.41 µM
same,TGI,RPMI-8226; read-out: Log TGI (converted),3.39 µM
same,GI50,OVCAR-3,1.66 µM
same,LC50,OVCAR-3,5.5 µM
same,TGI,OVCAR-3; read-out: Log TGI (converted),3.02 µM
same,GI50,SW-620,2 µM
same,LC50 (concentration killing 50% of cells),SW-620,8.13 µM
same,TGI,SW-620; read-out: Log TGI (converted),4.07 µM
same,GI50,A498,14.5 µM
same,CC50,A498; [1],52.5 µM
same,TGI,A498; read-out: Log TGI (converted),27.5 µM
same,GI50,SNB-19,1.7 µM
same,CC50,SNB-19; [1],5.89 µM
same,TGI,SNB-19; read-out: Log TGI (converted),3.16 µM
same,GI50,SK-OV-3,2.19 µM
same,CC50,SK-OV-3; [1],9.33 µM
same,TGI,SK-OV-3; read-out: Log TGI (converted),4.57 µM
same,GI50,MCF7,1.74 µM
same,LC50,MCF7,6.03 µM
same,TGI,MCF7; read-out: Log TGI (converted),3.24 µM
same,GI50,UACC-257,2.09 µM
same,CC50,UACC-257; [1],17.8 µM
same,TGI,UACC-257; read-out: Log TGI (converted),4.79 µM
same,GI50,HT-29,2.04 µM
same,LC50,HT-29,7.76 µM
same,TGI,HT-29; read-out: Log TGI (converted),3.98 µM
same,GI50,CAKI-1,1.66 µM
same,CC50,CAKI-1; [1],5.62 µM
same,TGI,CAKI-1; read-out: Log TGI (converted),3.09 µM
same,GI50,SN12C,1.86 µM
same,LC50 (50% net cell kill),SN12C,7.41 µM
same,TGI,SN12C; read-out: Log TGI (converted),3.72 µM
same,GI50,HOP-62,1.23 µM
same,CC50,HOP-62; [1],5.37 µM
same,TGI,HOP-62; read-out: Log TGI (converted),2.57 µM
same,GI50,A549,2.04 µM
same,CC50,A549; [1],26.3 µM
same,TGI,A549; read-out: Log TGI (converted),4.68 µM
same,GI50,NCI-H522,2.09 µM
same,TGI,NCI-H522; read-out: Log TGI (converted),3.98 µM
same,GI50,NCI-H322M,2 µM
same,CC50,NCI-H322M; [1],7.41 µM
same,TGI,NCI-H322M; read-out: Log TGI (converted),3.89 µM
same,GI50,TK-10,2.04 µM
same,CC50,TK-10; [1],6.76 µM
same,TGI,TK-10; read-out: Log TGI (converted),3.72 µM
same,GI50,KM12,1.86 µM
same,CC50,KM12; [1],6.17 µM
same,TGI,KM12; read-out: Log TGI (converted),3.39 µM
same,GI50,UACC-62,2 µM
same,LC50,UACC-62,7.94 µM
same,TGI,UACC-62; read-out: Log TGI (converted),3.98 µM
same,GI50,SF-295,1.78 µM
same,LC50,SF-295,6.17 µM
same,TGI,SF-295; read-out: Log TGI (converted),3.31 µM
same,GI50,CCRF-CEM,1.74 µM
same,CC50,CCRF-CEM; [1],7.76 µM
same,TGI,CCRF-CEM; read-out: Log TGI (converted),3.72 µM
same,GI50,HCT-15,1.7 µM
same,LC50,HCT-15,5.89 µM
same,TGI,HCT-15; read-out: Log TGI (converted),3.16 µM
same,GI50,HCC 2998,2.24 µM
same,CC50,HCC 2998; [1],6.17 µM
same,TGI,HCC 2998; read-out: Log TGI (converted),3.72 µM
same,GI50,SK-MEL-2,2.69 µM
same,LC50,SK-MEL-2,> 100 µM
same,TGI,SK-MEL-2; read-out: Log TGI (converted),5.5 µM
same,GI50,DU-145,1.45 µM
same,CC50,DU-145; [1],6.03 µM
same,TGI,DU-145; read-out: Log TGI (converted),3.09 µM
same,GI50,T47D,1.66 µM
same,CC50,T47D; [1],6.92 µM
same,TGI,T47D; read-out: Log TGI (converted),3.31 µM
